Measured values gathered from unrelated publications.
Lines come from different studies, so protocols differ.
Matrix: plasma

| Structure (SMILES) | system | setting | half-life [h] |
| --- | --- | --- | --- |
| C[C@@H](Nc1cc(F)cc(F)c1)c1cc(C(=O)N(C)C)cc2c(=O)cc(N3CCOCC3)oc12 | human | oral, 30 mg, patients | 3.79 |
| CC(C)[C@](O)(c1ccc2cc(OC(F)F)c(OC(F)F)cc2c1)c1c[nH]nn1 | female human | oral, 600 mg, single dose | 8.4 |
| Cc1cc(Nc2ncc(Cl)c(Nc3ccccc3S(=O)(=O)C(C)C)n2)c2c(c1C1CCN(C)CC1)C[C@@H](C)O2 | human | oral, 160 mg, single dose, fed | 34.7 |
| O=c1c(O)c(-c2ccc(O)c(O)c2)oc2cc(O)cc(O)c12 | human | oral, 500 mg, single dose, fasted, healthy volunteers | 6.26 |
| NS(=O)(=O)NCCNc1nonc1C(=NO)Nc1ccc(F)c(Br)c1 | human | oral, 300 mg, multiple doses, twice daily, steady state, patients | 3.9 |
| CN(C)Cc1ccc(S(=O)(=O)n2ccc(/C=C/C(=O)NO)c2)cc1 | human | oral, patients | ~4 |
| CC(C)n1cc(C#N)c2cc(-n3cc(C(=O)O)cn3)ccc21 | human | oral, 100 mg, single dose, fasted, healthy volunteers | 6.6 |
| Nc1cc(C(F)(F)F)c(-c2cc(N3CCOCC3)nc(N3CCOCC3)n2)cn1 | human | oral, 100 mg/day, patients | 30.6 |
| C/C(=C\c1csc(C)n1)[C@@H]1C[C@@H]2O[C@]2(C)CCC[C@H](C)[C@H](O)[C@@H](C)C(=O)C(C)(C)[C@@H](O)CC(=O)N1 | human | intravenous, 20 mg/m², patients | 62.2 |
| CC(C)(C)OC[C@@H]1C(=O)NCCN1C(=O)C[C@H](N)Cc1cc(F)c(F)cc1F | male human | oral, 5 mg, multiple doses, steady state, healthy volunteers | 24.7 |
| COc1ccc(Oc2cc(N(C)CCOc3ccc(CC4SC(=O)NC4=O)cc3)ncn2)cc1 (stereo not shown) | male human | oral, 0.5 mg, multiple doses, once daily, steady state | 7.06 |
| C[C@@H](c1ccc2nccn2c1)n1nnc2ncc(-c3cnn(C)c3)nc21 | human | oral, 200 mg | 4.2 |
| CO[C@H]1CC[C@H](N2C(=O)CNc3ncc(-c4ccc(C(C)(C)O)nc4)nc32)CC1 | human | oral, 7.5 mg, patients | 7.68 |
| C#C[C@]1(COP(=O)(O)OP(=O)(O)OP(=O)(O)O)O[C@@H](n2cnc3c(N)nc(F)nc32)C[C@@H]1O | human | oral, 15 mg, single dose | 161 |
| COc1ccc([C@@H]2CN(C(=O)[C@@H](O)CO)C[C@@]2(C)[C@@H](C)O)cc1OC1CN(c2ccc(C)cn2)C1 | human | oral, 1.5 mg, single dose, healthy volunteers | 13.5 |
| Cc1nc(-c2cn3c(n2)-c2ccc(-c4cnn(C(C)(C)C(N)=O)c4)cc2OCC3)n(C(C)C)n1 | human | oral, 6 mg, patients | 22.4 |

| Structure (SMILES) | system | setting | half-life [h] |
| --- | --- | --- | --- |
| CO[C@@H]1[C@H](OC(=O)N2CC(CCN3CCOCC3)C2)CC[C@]2(CO2)[C@H]1[C@@]1(C)O[C@@H]1CC=C(C)C | human | subcutaneous, 0.2 mg, single dose, healthy volunteers | 0.49 |
| COc1ccc(-n2nc(C(N)=O)c3c2C(=O)N(c2ccc(N4CCCCC4=O)cc2)CC3)cc1 | human | oral, 20 mg, single dose, healthy volunteers | ~13 |
| CC(C)(O)c1ccccc1-c1ccc2[nH]c(/C=C/c3ccc(C(F)(F)F)cc3)nc2c1 | male human | oral, 2 mg, single dose, fasted, healthy volunteers | 47.8 |
| COc1cc(C(=O)NC2CCN(C)CC2)c(F)cc1Nc1ncc(C(F)(F)F)c(Oc2cccc3c2C(=O)N(C)C3)n1 | human | oral, 200 mg, multiple doses, once daily, patients | 20.4 |
| CC(C)(O)c1cc(Nc2cc(Oc3cn(C4CC4)nc3C3CCOCC3)ccn2)ccn1 | human | oral, patients | 6.7 |
| CCNCCCNC/C=C\CNCCCNCC | human | intravenous, 50 mg, patients, infusion | 0.18 |
| CS(=O)(=O)CCC#N | human | oral, 300 mg, multiple doses, once daily | 21.3 |
| CCOc1cc([C@@H](CS(C)(=O)=O)N2C(=O)c3cccc(NC(C)=O)c3C2=O)ccc1OC | human | oral, 30 mg, single dose, healthy volunteers | 8.08 |
| c1cnc2ccc(Nc3nc(NC4CC4)c4nc[nH]c4n3)cc2c1 | human | oral, 400 mg/m², patients | 3.6 |
| CO[C@H]1/C=C\C=C(/C)C(=O)NC2=CC(=O)C(NCCN(C)C)=C(C[C@@H](C)C[C@H](OC)[C@H](O)[C@@H](C)/C=C(\C)[C@@H]1OC(N)=O)C2=O | human | intravenous, 12 mg/m², patients, infusion | 14.1 |
| O=C(Nc1c(Cl)cncc1Cl)c1ccc(OC(F)F)c(OCC2CC2)c1 | human | oral, 0.375 mg, single dose | 19.7 |
| Cn1cc(-c2ccc(S(=O)(=O)[C@@H]3C[C@@H](C(=O)NC4(C#N)CC4)N(C(=O)C4(C(F)(F)F)CC4)C3)c(C(F)(F)F)c2)cn1 | human | oral, 1 mg, single dose, fasted, healthy volunteers | 5.47 |
| CC(C)(Sc1ccncc1-c1ccc(C#N)c2ccccc12)C(=O)O | male human | oral, 5 mg, single dose, fed, healthy volunteers | 12.7 |
| O=C(/C=C/c1cccc(S(=O)(=O)Nc2ccccc2)c1)NO | human | intravenous, 2000 mg/m², patients | 1.42 |
| COCCOc1cnc2ccn([C@H](C)c3nnc4c(F)cc(-c5cnn(C)c5)cn34)c(=O)c2c1 | human | oral, 300 mg, multiple doses, once daily, patients | 9.7 |
